Measured values published in ChEMBL document CHEMBL1122682, “Synthesis of potent heptapeptide analogues of cholecystokinin” (1984).
*1 amine or outer side, *2 acyl side, *3 side chain or, on linkers, in order; H or OH if unused. Where a SMILES comes first, the peptide text is derived from it. [ ]: non-standard residue; d: D form. X1 = O=C([C@@H]1C[C@@H](OS(=O)(=O)O)CN1[*:1])[*:2]; Thr(SO3H) = C[C@@H](OS(=O)(=O)O)[C@H](N)C(=O)O; sY = N[C@@H](Cc1ccc(OS(=O)(=O)O)cc1)C(=O)O

Experiments:
Format in all cases: functional
Mus musculus [1] = experiment: Anticonvulsive activity against picrotoxin-induced (6 mg/kg sc) convulsions in mice, time of death
Outline: (§1)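 Male CFLP mice (25–35 g), 10 per group. Peptides in physiological saline given ip at 0.8 μmol/kg (1 mg/kg for CCK-8) 10 min before picrotoxin 6 mg/kg sc. Latency to first tonic seizure and time of death recorded over 60 min; a score of 60 is given if neither occurs. Percentage prolongation of mean saline-control latency is expressed relative to CCK-8. Student's t test vs saline controls.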

Oryctolagus cuniculus = organism: Oryctolagus cuniculus; experiment: Compound was evaluated for cholecystokinin activity measured in isolated rabbit gallbladder strips (in vitro)
Outline: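 Tension changes recorded with a force-displacement transducer. Dose-response curves were run for CCK-8 and each analogue, with five determinations per compound. ED50 and maximal response came from direct observation and a Dowd-Riggs linear transformation. Activity is relative to CCK-8 (100%), reported as mean ± SEM.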

Rattus norvegicus = experiment: Compound was evaluated for (in vivo) gastrin like activity measured on perfused rat stomach after intravenous administration
Outline: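 Male Wistar rats (~250 g), perfused stomach; peptides given iv in physiological saline at 10, 20, 40, 80, 160 and 320 ng; secreted HCl measured by conductometric titration. Pentagastrin standard at 10–80 ng, taken as 100%. Relative potency expressed as a percentage; 10 animals per compound; detection limit 1–2% of pentagastrin.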

Mus musculus [2] = experiment: Anticonvulsive potency against picrotoxin induced (6 mg/kg sc) convulsions in mice, first tonic seizure; outline: as §1

Compound	Activity (Mus musculus [1]) [%]	Activity (Oryctolagus cuniculus) [%]	Activity (Rattus norvegicus) [%]	Activity (Mus musculus [2]) [%]
CSCC[C@H](NC(=O)[C@H](Cc1ccc(OS(=O)(=O)[O-])cc1)NC(C)=O)C(=O)NCC(=O)N[C@H](Cc1c[nH]c2ccccc12)C(=O)N[C@@H](CCSC)C(=O)N[C@@H](CC(=O)O)C(=O)N[C@@H](Cc1ccccc1)C(N)=O.[Na+]	45	0.7	0	65
CSCC[C@H](NC(=O)[C@H](Cc1c[nH]c2ccccc12)NC(=O)[C@@H](C)NC(=O)[C@H](CCSC)NC(=O)[C@H](Cc1ccc(OS(=O)(=O)[O-])cc1)NC(C)=O)C(=O)N[C@@H](CC(=O)O)C(=O)N[C@@H](Cc1ccccc1)C(N)=O.[Na+]	115	40	0	100
CSCC[C@H](NC(=O)[C@H](Cc1ccc(O)cc1)NC(C)=O)C(=O)NCC(=O)N[C@@H](Cc1c[nH]c2ccccc12)C(=O)N[C@@H](CCSC)C(=O)N[C@@H](COS(=O)(=O)[O-])C(=O)N[C@@H](Cc1ccccc1)C(N)=O.[Na+]	–	0.3	40	–
CSCC[C@H](NC(=O)[C@H](Cc1ccc(OS(=O)(=O)[O-])cc1)NC(C)=O)C(=O)NCC(=O)N[C@@H](Cc1c[nH]c2ccccc12)C(=O)N[C@@H](CCSC)C(=O)N[C@@H](COS(=O)(=O)[O-])C(=O)N[C@@H](Cc1ccccc1)C(N)=O.[Na+].[Na+]	121	190	0	66
CSCC[C@H](NC(=O)[C@H](Cc1ccc(OS(=O)(=O)[O-])cc1)NC(C)=O)C(=O)NCC(=O)N[C@@H](Cc1c[nH]c2ccccc12)C(=O)N[C@H](CCSC)C(=O)N[C@@H](CC(=O)O)C(=O)N[C@@H](Cc1ccccc1)C(N)=O.[Na+]	0	0.6	0	21
CSCC[C@H](NC(=O)[C@H](Cc1ccc(O)cc1)NC(C)=O)C(=O)NCC(=O)N[C@@H](Cc1c[nH]c2ccccc12)C(=O)N[C@@H](CCSC)C(=O)N[C@H](C(=O)N[C@@H](Cc1ccccc1)C(N)=O)[C@@H](C)OS(=O)(=O)[O-].[Na+] (Ac-YMGWM[Thr(SO3H)]F-NH2)	–	0.2	25	–
CSCC[C@H](NC(=O)[C@H](Cc1ccc(O)cc1)NC(C)=O)C(=O)NCC(=O)N[C@@H](Cc1c[nH]c2ccccc12)C(=O)N[C@@H](CCSC)C(=O)N1C[C@H](OS(=O)(=O)[O-])C[C@H]1C(=O)N[C@@H](Cc1ccccc1)C(N)=O.[Na+] (Ac-YMGWM[X1]F-NH2)	–	0.3	0	–
CSCC[C@H](NC(=O)[C@H](Cc1ccc(OS(=O)(=O)[O-])cc1)NC(C)=O)C(=O)NCC(=O)N[C@@H](Cc1c[nH]c2ccccc12)C(=O)N[C@@H](CCSC)C(=O)N[C@H](C(=O)N[C@@H](Cc1ccccc1)C(N)=O)[C@@H](C)OS(=O)(=O)[O-].[Na+].[Na+] (Ac-[sY]MGWM[Thr(SO3H)]F-NH2)	115	166	0	146
CSCC[C@H](NC(=O)[C@H](Cc1ccc(OS(=O)(=O)[O-])cc1)NC(C)=O)C(=O)NCC(=O)N[C@@H](Cc1c[nH]c2ccccc12)C(=O)N[C@@H](CCSC)C(=O)N1C[C@H](OS(=O)(=O)[O-])C[C@H]1C(=O)N[C@@H](Cc1ccccc1)C(N)=O.[Na+].[Na+] (Ac-[sY]MGWM[X1]F-NH2)	121	300	0	79
CSCC[C@H](NC(=O)[C@H](Cc1ccc(OS(=O)(=O)O)cc1)NC(=O)[C@@H](N)CC(=O)O)C(=O)NCC(=O)N[C@@H](Cc1c[nH]c2ccccc12)C(=O)N[C@@H](CCSC)C(=O)N[C@@H](CC(=O)O)C(=O)N[C@@H](Cc1ccccc1)C(N)=O [SINCALIDE]	100	100	0	100
H-GWMDF-NH2	38	0	100	62
